An excerpt weighted towards active compounds, which were near 1.6% of everything screened.
TRAIL sens C8 – sensitizes caspase-8 expressing cells to TRAIL. NB7+C8 cells + TRAIL, ATPlite viability luminescence. inhibition (viability loss, TRAIL sensitization), % at 10 µM. 360,000 tested, 1% active;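 active means compounds causing at least 50% loss of cell viability in the single-dose screen, relative to plate controls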
FLuc inhib CS – inhibits firefly luciferase, flagging false hits in luciferase inhibition screens; ATPLite firefly luciferase biochemical luminescence, 10 min; inhibition, % at 10 µM; 200,000 tested, 1.5% active;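 active means inhibition above about 50% when tested at 10 µM, limit read from the data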
Target sequence (P08659 whole entry, looked up): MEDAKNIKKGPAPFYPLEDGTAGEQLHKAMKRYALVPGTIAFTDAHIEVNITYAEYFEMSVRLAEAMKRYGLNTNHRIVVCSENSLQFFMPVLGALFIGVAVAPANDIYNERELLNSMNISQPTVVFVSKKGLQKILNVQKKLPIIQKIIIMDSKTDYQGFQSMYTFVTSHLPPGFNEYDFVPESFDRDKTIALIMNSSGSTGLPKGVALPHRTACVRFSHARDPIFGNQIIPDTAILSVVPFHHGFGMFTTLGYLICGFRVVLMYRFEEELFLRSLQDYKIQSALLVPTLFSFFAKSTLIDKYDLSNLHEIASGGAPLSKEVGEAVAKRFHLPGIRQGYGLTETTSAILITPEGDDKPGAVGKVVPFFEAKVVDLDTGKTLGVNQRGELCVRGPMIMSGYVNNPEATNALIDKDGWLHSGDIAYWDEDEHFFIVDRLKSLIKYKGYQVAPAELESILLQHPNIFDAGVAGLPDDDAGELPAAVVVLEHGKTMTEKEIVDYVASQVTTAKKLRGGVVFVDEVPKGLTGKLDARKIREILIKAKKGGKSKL
Platelet DG rel – platelet dense granule release activity; inhibition, %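 (compounds screened at 7.5 µM in platelet-rich plasma)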; 300,000 tested, 0.22% active; human platelet-rich plasma, SFLLRN dense granule ATP release, luminescence;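 active means mean replicate score, as percent of positive control, at or above 50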
PPC-1+TRAIL kill – kills PPC-1 cancer cells in the presence of TRAIL; PPC-1 cells + TRAIL, ATPLite viability luminescence; cell killing (% activity), % at 4 µM or 5 µM; 220,000 tested, 0.41% active;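 active means cell killing above 50% in the first pass at 4 µM, then a duplicate retest at 5 µM averaging 50% or more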;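 further: plate controls were cells with TRAIL plus DMSO for no effect and medium-only wells lacking cells for full effect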
FLuc act counter – firefly luciferase counter-screen for stimulation assays; AID 1027; ATPlite luciferase biochemical, luminescence, 10 min; 0 = ATP-free wells, 1 = DMSO control; 200,000 tested, under 10 active; activation factor at 10 µM; P08659;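 active means luciferase activation factor, scaled between plate controls, of at least 2 with compound at 10 µM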
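Assay system: Luciferase/luciferin reagent mix; Medium: PBS as buffer for the ATP substrate; Dosing: test compounds dosed from 2 mM stocks in 100% DMSO; Times: 10 min, room temperature; Signal: luminescence from luciferase reaction; Read-out: luciferase activation; Controls: No-ATP low control, compound-free enzyme-plus-ATP high control.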
Starred values were filed as active, the others as inactive.

`C[C@@H]1O[C@@H](O[C@@H]2C=C3CCC4C(CC[C@]5(C)[C@@H](c6ccc(=O)oc6)CC[C@]45O)[C@@]3(C)CC2)[C@H](O)[C@H](O)[C@H]1O` (some centres not stated) gave TRAIL sens C8 75*.
`CC(=O)Nc1ccc(OC(=O)N(C)c2ccc(C)cc2)cc1` gave TRAIL sens C8 -10 and Platelet DG rel 2.
`CN(C)C(=O)Oc1cccc(-c2cn3cc(Cl)ccc3n2)c1` gave TRAIL sens C8 43, FLuc inhib CS 75*, Platelet DG rel -17, PPC-1+TRAIL kill 40 and FLuc act counter 0.3.
Cc1cccc(C)c1-n1nnnc1C(c1cccs1)N1CCC2(CC1)C(=O)NCN2c1ccccc1 (configuration not stated) was read as TRAIL sens C8 9.
For Cc1ccccc1-c1ccc2c(c1)CNCc1cnnn1-2 the results were TRAIL sens C8 6.
CC(=O)C1CCC2(O)C3CCC4=CC(=O)CCC4(C)C3CCC12C (configuration not stated) was read as TRAIL sens C8 -12.
`O=C1NCN(c2ccccc2)C12CCN(C(c1cc3ccccc3o1)c1nnnn1C1CCCCC1)CC2` (configuration not stated) gave TRAIL sens C8 1.
Screening COc1cc(C=C2C(=O)NC(=O)NC2=O)ccc1OCc1ccc([N+](=O)[O-])cc1 returned TRAIL sens C8 -1, FLuc inhib CS 52*, PPC-1+TRAIL kill 4 and FLuc act counter 0.5.
`CCOC(=O)[C@]12Cc3cc(OC)ccc3[C@H]1N(C1CCCCC1)C(=O)c1cc(OC)ccc12` gave TRAIL sens C8 76*.
`CCOC(=O)[C@]12Cc3ccccc3[C@H]1N(C)C(=O)c1cc(OC)ccc12` gave TRAIL sens C8 8.
CCC(c1nnnn1Cc1ccccc1)N1CCC2(CC1)C(=O)NCN2c1ccccc1 (configuration not stated) was read as TRAIL sens C8 -21.
`O=[N+]([O-])/C=C/c1c(Cl)cccc1Cl` gave TRAIL sens C8 71*.
CN(C)C(=O)Oc1ccc(-c2cn3cc(Cl)ccc3n2)cc1 was read as TRAIL sens C8 76*, FLuc inhib CS 86*, Platelet DG rel 20, PPC-1+TRAIL kill 54* and FLuc act counter 0.1.
`CCOC(=O)[C@]12Cc3cc(C)ccc3[C@H]1N(C1CCCCC1)C(=O)c1cc(OC)ccc12` gave TRAIL sens C8 96*.
`COc1ccc2nc(-c3ccc(CN4CCC(n5c(=O)[nH]c6ccccc65)CC4)cc3)c(-c3ccccc3)nc2c1` gave TRAIL sens C8 51*.
CCOC(=O)[C@]12Cc3cc(C)ccc3[C@H]1N(Cc1ccccc1)C(=O)c1cc(F)c(F)cc12 was read as TRAIL sens C8 21.
For COc1ccc(NC(=S)N2Cc3ccccc3-n3nncc3C2)c(OC)c1 the results were TRAIL sens C8 0.
Screening O=C(Nc1ccc(C(=O)O)cc1)Oc1ccc(N(CCCl)CCCl)cc1 returned TRAIL sens C8 10.
`CCC(C)C1NC(=O)C(NC(=O)C(CC(C)C)N(C)C(=O)C2CCCN2C(=O)C(C)O)C(C)OC(=O)C(Cc2ccc(OC)cc2)N(C)C(=O)C2CCCN2C(=O)C(CC(C)C)NC(=O)[C@H](C)C(=O)[C@H](C(C)C)OC(=O)CC1O` (some centres not stated) gave TRAIL sens C8 82*.
`O=C1NC(=O)C(=Cc2ccc(Oc3ccc([N+](=O)[O-])cc3)cc2)C(=O)N1` gave TRAIL sens C8 -14, FLuc inhib CS -2, Platelet DG rel 6, PPC-1+TRAIL kill -2 and FLuc act counter 1.
Screening CC(=O)Nc1ccc(OC(=O)N(C)c2ccccc2)cc1 returned TRAIL sens C8 1, FLuc inhib CS 0, Platelet DG rel 53*, PPC-1+TRAIL kill -4 and FLuc act counter 1.
For Cc1cccc(C)c1-n1nnnc1C(CCc1ccccc1)N1CCC(n2c(=O)[nH]c3ccccc32)CC1 (configuration not stated) the results were TRAIL sens C8 82*.
`C[C@@H]1O[C@@H](O[C@@H]2C=C3CC[C@@H]4C(CC[C@]5(C)[C@@H](c6ccc(=O)oc6)CC[C@]45O)[C@@]3(C)CC2)[C@H](O)[C@H](O)[C@H]1O` (some centres not stated) gave TRAIL sens C8 76*.
O=C1C2CC(CN3CCCCC23)C2CCCCN12 (configuration not stated) was read as TRAIL sens C8 -17.
For O=c1[nH]c2ccccc2n1C1CCN(C(CCc2ccccc2)c2nnnn2-c2ccc3c(c2)OCCO3)CC1 (configuration not stated) the results were TRAIL sens C8 12.
CC(C)[C@H]1C(=O)O[C@H](C(C)C)C(=O)N(C)[C@@H](C(C)C)C(=O)O[C@H](C(C)C)C(=O)N(C)[C@@H](C(C)C)C(=O)O[C@H](C(C)C)C(=O)N1C was read as TRAIL sens C8 53*, FLuc inhib CS -12, Platelet DG rel 6, PPC-1+TRAIL kill 48 and FLuc act counter 1.1.
`Clc1cccc(N2Cc3ccccc3-n3nncc3C2)c1` gave TRAIL sens C8 15.
CN(C)C(=O)Oc1ccc(-c2cn3cc(C(F)(F)F)ccc3n2)cc1 was read as TRAIL sens C8 37, FLuc inhib CS 54*, Platelet DG rel -16, PPC-1+TRAIL kill 46 and FLuc act counter 0.5.
For CCOC(=O)[C@]12Cc3ccccc3[C@H]1N(CCC(=O)OC)C(=O)c1ccccc12 the results were TRAIL sens C8 8.
For O=C1c2ccccc2-n2nnc(-c3ccccc3)c2C2c3cc(Br)ccc3CCN12 (configuration not stated) the results were TRAIL sens C8 -10.
For CCNc1nc(Cl)nc(NC(C)C)n1 the results were TRAIL sens C8 -15, FLuc inhib CS 5, Platelet DG rel 56*, PPC-1+TRAIL kill -4 and FLuc act counter 0.9.
CCCC1(CCC)C(=O)NC(=Nc2ccccc2)NC1=O was read as TRAIL sens C8 11, FLuc inhib CS -4, Platelet DG rel 18, PPC-1+TRAIL kill 7 and FLuc act counter 1.
Screening CCCC1(CCC)C(=O)NC(=NCc2ccccc2)NC1=O returned TRAIL sens C8 77*, FLuc inhib CS -6, Platelet DG rel 0, PPC-1+TRAIL kill 2 and FLuc act counter 1.1.
Cc1cc(C)c(S(=O)(=O)N2Cc3ccccc3-n3nncc3C2)c(C)c1 was read as TRAIL sens C8 16.
For CN(C)C(=O)Oc1ccc(-c2nnco2)cc1 the results were TRAIL sens C8 22, FLuc inhib CS -5, Platelet DG rel 1, PPC-1+TRAIL kill 19 and FLuc act counter 1.1.
For CC1=C(N2CC2)C(=O)C(CO)=C(N2CC2)C1=O the results were TRAIL sens C8 77*.

Screening data (PubChem BioAssay)
